Reference: ChEMBL document CHEMBL1137670, “First occurrence of an IMP metallo-beta-lactamase in Aeromonas caviae: IMP-19 in an isolate from France” (2007)

Assays:
[1] = substrate: CO/N=C(\C(=O)N[C@@H]1C(=O)N2C(C(=O)O)=C(COC(C)=O)CS[C@H]12)c1csc(N)n1; assay: (§1) Activity of Aeromonas caviae A324R metallo-beta-lactamase IMP-19 expressed in Escherichia coli DH5alpha by computerized microacidimetric method
In short: (§2)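 IMP-19 purified from sonicated recombinant E. coli DH5alpha(pIP19). Purification: SP Sepharose in 50 mM MES-NaOH pH 6.0 with 0–500 mM NaCl gradient, then 5 mM ZnCl2 and Superose 12 in 20 mM MES-NaOH–100 mM NaCl pH 6.0; purity >97% by SDS-PAGE. Km and kcat measured three times by computerized microacidimetry; variation coefficients at most 10%.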

[2] = substrate: CC1(C)S[C@@H]2[C@H](NC(=O)[C@H](N)c3ccc(O)cc3)C(=O)N2[C@H]1C(=O)O; assay: as §1; in short: as §2
[3] = substrate: CO[C@@]1(NC(=O)Cc2cccs2)C(=O)N2C(C(=O)O)=C(COC(N)=O)CS[C@@H]21; assay: as §1; in short: as §2
[4] = substrate: C[C@H]1[C@H](NC(=O)/C(=N\OC(C)(C)C(=O)O)c2csc(N)n2)C(=O)N1S(=O)(=O)O; assay: as §1; in short: as §2
[5] = substrate: CO/N=C(\C(=O)N[C@@H]1C(=O)N2C(C(=O)O)=C(COC(N)=O)CS[C@H]12)c1ccco1; assay: as §1; in short: as §2
[6] = substrate: CCN1CCN(C(=O)N[C@@H](C(=O)N[C@@H]2C(=O)N3[C@@H]2SC(C)(C)[C@@H]3C(=O)O)c2ccccc2)C(=O)C1=O; assay: as §1; in short: as §2
[7] = substrate: CC1(C)S[C@@H]2[C@H](NC(=O)[C@H](C(=O)O)c3ccsc3)C(=O)N2[C@H]1C(=O)O; assay: as §1; in short: as §2
[8] = substrate: CC(=O)OCC1=C(C(=O)O)N2C(=O)[C@@H](NC(=O)Cc3cccs3)[C@H]2SC1; assay: as §1; in short: as §2
[9] = substrate: CC1(C)S[C@@H]2[C@H](NC(=O)Cc3ccccc3)C(=O)N2[C@H]1C(=O)O; assay: as §1; in short: as §2
[10] = substrate: C[C@@H](O)[C@H]1C(=O)N2C(C(=O)O)=C(S[C@@H]3CN[C@H](C(=O)N(C)C)C3)[C@H](C)[C@H]12; assay: as §1; in short: as §2
[11] = substrate: CC(C)(O/N=C(\C(=O)N[C@@H]1C(=O)N2C(C(=O)[O-])=C(C[n+]3ccccc3)CS[C@H]12)c1csc(N)n1)C(=O)O; assay: as §1; in short: as §2
[12] = substrate: CO/N=C(\C(=O)N[C@@H]1C(=O)N2C(C(=O)[O-])=C(C[n+]3cccc4c3CCC4)CS[C@H]12)c1csc(N)n1; assay: as §1; in short: as §2
[13] = substrate: C[C@@H](O)[C@H]1C(=O)N2C(C(=O)O)=C(SCCNC=N)C[C@H]12; assay: as §1; in short: as §2
[14] = substrate: CO/N=C(\C(=O)N[C@@H]1C(=O)N2C(C(=O)O)=C(COC(C)=O)CS[C@H]12)c1csc(N)n1; assay: (§3) Ratio of Kcat to Km of Aeromonas caviae A324R metallo-beta-lactamase IMP-19 expressed in Escherichia coli DH5alpha by computerized microacidimetric method; in short: as §2
[15] = substrate: CC1(C)S[C@@H]2[C@H](NC(=O)[C@H](N)c3ccc(O)cc3)C(=O)N2[C@H]1C(=O)O; assay: as §3; in short: as §2
[16] = substrate: CO[C@@]1(NC(=O)Cc2cccs2)C(=O)N2C(C(=O)O)=C(COC(N)=O)CS[C@@H]21; assay: as §3; in short: as §2
[17] = substrate: CO/N=C(\C(=O)N[C@@H]1C(=O)N2C(C(=O)O)=C(COC(N)=O)CS[C@H]12)c1ccco1; assay: as §3; in short: as §2
[18] = substrate: CCN1CCN(C(=O)N[C@@H](C(=O)N[C@@H]2C(=O)N3[C@@H]2SC(C)(C)[C@@H]3C(=O)O)c2ccccc2)C(=O)C1=O; assay: as §3; in short: as §2
[19] = substrate: CC1(C)S[C@@H]2[C@H](NC(=O)[C@H](C(=O)O)c3ccsc3)C(=O)N2[C@H]1C(=O)O; assay: as §3; in short: as §2
[20] = substrate: CC(=O)OCC1=C(C(=O)O)N2C(=O)[C@@H](NC(=O)Cc3cccs3)[C@H]2SC1; assay: as §3; in short: as §2
[21] = substrate: CC1(C)S[C@@H]2[C@H](NC(=O)Cc3ccccc3)C(=O)N2[C@H]1C(=O)O; assay: as §3; in short: as §2
[22] = substrate: C[C@@H](O)[C@H]1C(=O)N2C(C(=O)O)=C(S[C@@H]3CN[C@H](C(=O)N(C)C)C3)[C@H](C)[C@H]12; assay: as §3; in short: as §2
[23] = substrate: CC(C)(O/N=C(\C(=O)N[C@@H]1C(=O)N2C(C(=O)[O-])=C(C[n+]3ccccc3)CS[C@H]12)c1csc(N)n1)C(=O)O; assay: as §3; in short: as §2
[24] = substrate: CO/N=C(\C(=O)N[C@@H]1C(=O)N2C(C(=O)[O-])=C(C[n+]3cccc4c3CCC4)CS[C@H]12)c1csc(N)n1; assay: as §3; in short: as §2
[25] = substrate: C[C@@H](O)[C@H]1C(=O)N2C(C(=O)O)=C(SCCNC=N)C[C@H]12; assay: as §3; in short: as §2

B1: IMP-19 (Aeromonas caviae), A8QUY6 (protein)
chain: MKKLFVLCVCFLCSITAAGAALPDLKIEKLEEGVYVHTSFEEVNGWGVVSKHGLVVLVNTDAYLIDTPFTATDTEKLVNWFVERGYKIKGTISSHFHSDSTGGIEWLNSQSIPTYASELTNELLKKDGKVQAKNSFSGVSYWLVKNKIEVFYPGPGHTQDNVVVWLPEKKILFGGCFVKPDGLGNLGDANLEAWPKSAKILMSKYVKAKLVVSSHSEIGDASLLKRTWEQAVKGLNESKKPSQPSN
For B1, which Km [1] is on record?
Its Km is 61 µM.

And the kcat [1]?
The kcat was 20.1 s⁻¹.

What about the Km [2] of the same protein?
Its Km is 207 µM.

And the kcat [2]?
Its kcat is 456 s⁻¹.

What about the Km [3] of the same protein?
Its Km is 33 µM.

And the kcat [3]?
Its kcat is 9.7 s⁻¹.

And the kcat [4]?
The kcat was under 0.1 s⁻¹.

And the Km [5]?
The Km was 95 µM.

And the kcat [5]?
The kcat was 16.4 s⁻¹.

What about the Km [6] of the same protein?
Its Km is 148 µM.

What about the kcat [6] of the same protein?
The kcat was 41.2 s⁻¹.

What about the Km [7] of the same protein?
Its Km is 140 µM.

What about the kcat [7] of the same protein?
Its kcat is 683 s⁻¹.

And the Km [8]?
Its Km is 76 µM.

And the kcat [8]?
The kcat was 11 s⁻¹.

And the Km [9]?
The Km was 206 µM.

What about the kcat [9] of the same protein?
Its kcat is 1010 s⁻¹.

And the Km [10]?
Its Km is 7 µM.

What about the kcat [10] of the same protein?
Its kcat is 1 s⁻¹.

What about the Km [11] of the same protein?
The Km was 20 µM.

What about the kcat [11] of the same protein?
The kcat was 6.4 s⁻¹.

And the Km [12]?
The Km was 48 µM.

And the kcat [12]?
Its kcat is 14.3 s⁻¹.

What about the Km [13] of the same protein?
The Km was 100 µM.

What about the kcat [13] of the same protein?
Its kcat is 26.5 s⁻¹.

What about the kcat/Km [14] of the same protein?
The kcat/Km was 0.33.

And the kcat/Km [15]?
The kcat/Km was 2.2.

And the kcat/Km [16]?
Its kcat/Km is 0.29.

And the kcat/Km [17]?
Its kcat/Km is 0.17.

And the kcat/Km [18]?
The kcat/Km was 0.28.

And the kcat/Km [19]?
The kcat/Km was 4.88.

And the kcat/Km [20]?
Its kcat/Km is 0.14.

What about the kcat/Km [21] of the same protein?
Its kcat/Km is 4.91.

And the kcat/Km [22]?
Its kcat/Km is 0.14.

And the kcat/Km [23]?
Its kcat/Km is 0.32.

What about the kcat/Km [24] of the same protein?
Its kcat/Km is 0.3.

And the kcat/Km [25]?
The kcat/Km was 0.26.
